Screening results as filed in PubChem BioAssay.
CAL PDZ FP-1: inhibitors of human CAL PDZ peptide binding; Q9HD26; AID 504414; purified CAL PDZ, TMR-peptide fluorescence polarization, 1 h; hit rate 0.02% among 330,000; inhibition, % at 20 µM;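 active = highest replicate inhibition of at least 40%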;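 note: plate controls were DMSO neutral control wells for no effect and unlabeled competitor peptide control wells for full effect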
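Test system: tagged CAL PDZ domain / Buffer or medium: sodium phosphate/NaCl buffer pH 7.4 with TCEP, IgG, Thesit / Reagent: TMR-labelled reporter peptide T*-PRC34 bound in PDZ groove / Compound dosing: single point, 20 µM / Schedule: 1 h incubation at room temperature before polarization reading / Technique: fluorescence polarization (mP) / Benchmarks: unlabelled peptide, DMSO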
Tn7 DDE FP: disrupts Tn7 cyclic peptide binding to fibrin D-Dimer-E complex. hit rate 0.13% among 370,000. P02675. inhibition, % at 8.3 µM. FP displacement of FITC-Tn7 peptide from fibrin DD(E); 0% = median of compound wells per plate. AID 720508;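 active = inhibition above the mean of compounds falling within the control limits plus 3 SD of them, cut at about 14% in these data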;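 note: 0% = plate median of compound wells and 100% = 10 µM Aha-Tn7 peptide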
Target sequence (P02675 whole entry, looked up): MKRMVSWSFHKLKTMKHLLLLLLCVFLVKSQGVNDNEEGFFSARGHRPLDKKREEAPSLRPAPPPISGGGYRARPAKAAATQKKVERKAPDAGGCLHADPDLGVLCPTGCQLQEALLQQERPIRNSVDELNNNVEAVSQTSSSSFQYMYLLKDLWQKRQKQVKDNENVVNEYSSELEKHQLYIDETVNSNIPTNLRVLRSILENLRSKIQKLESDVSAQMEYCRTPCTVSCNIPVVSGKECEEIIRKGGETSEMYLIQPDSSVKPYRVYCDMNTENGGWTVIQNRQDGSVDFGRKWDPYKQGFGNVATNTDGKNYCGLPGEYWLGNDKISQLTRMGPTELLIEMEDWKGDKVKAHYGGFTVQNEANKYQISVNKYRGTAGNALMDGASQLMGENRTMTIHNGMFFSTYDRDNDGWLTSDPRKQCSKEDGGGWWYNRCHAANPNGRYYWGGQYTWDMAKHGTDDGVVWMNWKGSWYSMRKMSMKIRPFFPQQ
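System: human fibrin DD(E); quantity: Fibrin-DD(E) at 2 µM final; also added: fluorescent Tn7 probe at 0.1 µM; compound dosing: single nominal test concentration of 8.3 µM per compound; schedule: 10 min preincubation, 3 h with tracer, room temperature; detection: fluorescence polarization of the labelled Tn7 tracer; repeats: one replicate per compound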
Tn6 DDE FP: disrupts Tn6 cyclic peptide binding to fibrin D-Dimer-E complex; hit rate 0.21% among 370,000; inhibition, % at 8.3 µM; Fibrin DD(E) TRITC-Tn6 fluorescence polarization displacement; P02675;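 active = inhibition above a per-campaign cutoff: mean of compounds within control limits plus 3 SD, cut at about 15% in these data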;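 note: 0% = median of all compound wells on the plate and 100% = blocking peptide control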
Arr AP2 block: human beta-arrestin and AP2 interaction inhibition; FITC-arrestin peptide / GST-AP2 beads, flow cytometry; AP2 beta2 appendage carries R879A mutation; inhibition, % at 10 µM; hit rate 0.31% among 340,000; AID 504490;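 active = inhibition above a set limit, near 3 SD of compounds lacking own fluorescence, cut at about 54% in these data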;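 note: plate controls were DMSO wells for no effect and 5 µM unlabelled arrestin peptide for full effect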
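System: GST-AP2 R879A bound to glutathione beads, E. coli-expressed. Also added: 50 nM FITC-arrestin peptide. Schedule: compound with beads 12 min RT, then probe 1 h RT. Signal: bead flow cytometry, FITC channel. Read-out basis: percent response.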
CAL PDZ FP-2: blocks peptide binding to the human CAL PDZ domain; purified CAL PDZ, TMR-peptide fluorescence polarization, 1 h; hit rate 0.92% among 300,000; inhibition, % at 24.9 µM;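 active = mean inhibition of at least 30% with at least half of replicates also reaching 30%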;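 note: 0% = DMSO neutral control and 100% = excess unlabeled competitor peptide PRC23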
Tn6 DDE ctr: counter-screen for inhibitors of Tn6 peptide binding to fibrin DD(E). inhibition, % at 8.3 µM. AID 720621. TRITC-Tn6 fluorescence polarization displacement; 0% = median of compound wells, not DMSO. shares compounds with Tn6 DDE FP. hit rate 2% among 680;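 active = inhibition above the mean of test compounds lying between the control limits plus 3 SD of those, cut at about 14% in these data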;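 note: 0% = median of compound wells and 100% = wells with Aha-Tn7 blocking peptide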
DDE Tn6 confirm: DD(E)-Tn6 binding inhibition, FP confirmation. hit rate 10% among 680. inhibition, % at 8.3 µM. shares compounds with Tn6 DDE FP. FP displacement of TRITC-Tn6 peptide from DD(E); 0% = per-plate median of test wells. AID 720631;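 active = inhibition above the mean of compounds lying within the control limits plus 3 SD, cut at about 16% in these data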;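 note: 100% = high control wells holding a competing inhibitor peptide at 10 µM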
The depositor's hits bear a star; · = no result shown. Rows were chosen to be rich in hits. Some 1.4% of all compounds tested hit in one or more screens of this group.

SMILES	CAL PDZ FP-1	Tn7 DDE FP	Tn6 DDE FP	Arr AP2 block	CAL PDZ FP-2	Tn6 DDE ctr	DDE Tn6 confirm
O=C(Nc1ccncc1)c1cc(C2CCCCN2C(=O)CCc2ccccc2)on1 (stereo not given)	·	-3.3	15.3*	·	·	4.1	-1.0
COC(=O)C1CN(Cc2cn(Cc3ccc(C)cc3)nn2)CCS(=O)(=O)N1Cc1ccc(F)cc1 (stereo not given)	·	-0.6	-7.3	·	·	·	·
COc1ccc(C(=O)N/C=C/n2cnc3cc(C(F)(F)F)ccc32)cc1	-1.3	10.8	15.5*	-1.5	-1.5	3.4	-0.1
C[C@H]1[C@H](NC(=O)c2ccc(C(F)(F)F)cc2)CC[C@@]23CCCN2C(=O)CCC[C@@H]13	·	-3.9	-8.1	·	·	·	·
COc1cccc(OCC(=O)Nc2ccccc2NC(C)=O)c1	-0.5	-6.9	17.2*	22.7	-3.5	-0.8	-1.7
COc1cccc(NC(=O)CN2C(=O)NC3(CCCCCC3)C2=O)c1	-2.0	4.9	15.3*	-3.5	-2.1	4.6	-1.2
CC(C)(C)n1nc2c(c1NC(=O)COc1ccc(F)cc1)CS(=O)(=O)C2	-1.0	8.9	15.9*	7.0	-4.1	-8.7	-11.2
COC(=O)c1cc(C(=O)OCC(=O)NC2CCCCCCC2)cc([N+](=O)[O-])c1	-0.5	3.6	16.6*	22.2	-3.0	9.5	5.0
CC1CCc2c(sc(NC(=O)Cn3nc(C(F)(F)F)c4c3CCCCC4)c2C#N)C1 (stereo not given)	0.9	2.1	17.0*	14.7	0.3	8.7	7.1
CN(C)c1cccc(O)c1	-1.3	-3.7	34.0*	21.8	-2.3	0.1	3.0
Cc1cccc(N2C(=O)CN(Cc3sccc3C)C2=S)c1	-0.9	-0.9	2.0	-7.0	-0.1	·	·
Cc1cc(C(=O)Nc2ccc(S(=O)(=O)N3CCCC3)cc2)cs1	·	0.8	16.3*	5.0	-0.1	-5.5	-10.8
CC(C)C[C@H](NC(=O)c1nccs1)C(=O)N1CCC[C@H]1C(=O)NCc1ccccc1	·	-5.7	-4.1	·	·	·	·
CCN1CCN(C(=S)NC(=O)c2cc(OC)c(OC)c(OC)c2)CC1	0.1	1.5	-8.4	-18.3	-4.3	·	·
CCOC(=O)Nc1ccc2c(c1)Cc1cc([N+](=O)[O-])ccc1-2	1.3	-9.1	17.5*	-14.2	·	-2.4	-10.2
O=C(CSc1nnc(-c2ccco2)n1Cc1ccco1)c1ccc([N+](=O)[O-])cc1	·	-4.7	-2.7	·	·	·	·
c1ccc2c(c1)ncn2CCC1CCCCC1	-0.4	6.7	17.6*	9.1	0.5	7.8	1.9
O=C(O)c1ccccc1NS(=O)(=O)c1cccc(C(F)(F)F)c1	-3.8	1.7	5.5	8.5	·	·	·
Nc1ncnc2c1CN(Cc1ccccc1)CC2	-1.1	5.1	64.5*	2.8	·	-7.4	-7.3
CCc1nc2ccc(C(=O)NCCOc3ccc(OC)cc3)cn2c1N(C)C(=O)C1CCCCC1	·	7.1	15.8*	·	·	-1.2	-3.7
COc1cccc(OCC(=O)Nc2ccncc2)c1	-1.0	-2.5	-1.3	-2.3	-5.2	·	·
C[C@@H]1CN([C@H](C)CO)C(=O)c2cc(NC(=O)Nc3ccc(C(F)(F)F)cc3)ccc2O[C@H]1CN(C)C(=O)Nc1ccc(F)cc1	-1.2	2.1	-6.5	13.7	-4.9	·	·
CCCC[C@H]1C2CC(OC(=O)Nc3ccccc3OC)C(C2)[C@H]2CCCCN21 (stereo not given in full)	·	12.2	-0.3	·	·	·	·
O=C(CN1C2CCCC1CC(NC(=O)C1CCCCC1)C2)NCc1ccc(F)cc1 (stereo not given)	0.2	-2.5	15.5*	-8.4	-2.1	0.7	-3.5
C=CCNc1cccc2c1S(=O)(=O)N[C@@H](C)CO2	·	-3.4	0.2	·	·	·	·
CC(C)NC(=O)c1onc(CSc2nc3ccccc3[nH]2)c1C(=O)NC(C)C	-1.6	-1.6	15.3*	-2.7	6.4	3.6	-1.0
C=CCn1c(COc2ccccc2)nnc1SCC(=O)Nc1ccc(Oc2ccccc2)cc1	·	-8.5	2.2	·	·	·	·
CSc1cccc(NC(=O)NCc2cccc(CNC(=O)Nc3cccc(SC)c3)c2)c1	-0.3	8.4	27.0*	-11.2	2.9	5.1	-4.1
